Data set [1] can be described thus: Inhibition of FITC-geldanamycin binding to dog GST-tagged GRP94 N41 deletion mutant (69 to 337 residues) expressed in Escherichia coli BL21star (DE3) after 4 hrs by GM-FITC-based FP assay. Set-up: species or system Canis lupus familiaris.
Another data set is filed under the species Canis lupus familiaris. Put plainly: Inhibition of FITC-geldanamycin binding to dog GST-tagged GRP94 N41 deletion mutant (69 to 337 residues) expressed in Escherichia coli BL21star (DE3) at 100 uM after 4 hrs by FP assay relative to control.
For data set [2], the target named is Heat shock protein HSP 90-alpha (Homo sapiens, UniProt P07900). Put plainly: Inhibition of FITC-geldanamycin binding to human His-tagged HSP90alpha N-terminal domain (1 to 236 residues) expressed in Escherichia coli BL21star (DE3) at 100 uM after 4 hrs by FP assay relative to control. In outline: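 Hsp90αN (15 nM final) with GM-FITC (6 nM final) and compound in HEPES/KCl/MgCl2 buffer pH 7.4 with NP40, DTT, BGG; 4 h at 4 °C in dark; FP at ex 485/em 535 nm; inhibition computed against GM-FITC-only and protein-plus-probe controls; n = 3.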

Calls of active or inactive are those of the source. The calls are words filed in the database; no cut-off is given here.

A word on the IC50: it is the concentration that gives 50% inhibition. Higher therefore signals weaker potency in that assay. Usually inhibition stands for the relative decrease from the control value, in per cent.

In data set [1], `Cc1cccc(C)c1-c1ccc(N[C@H]2CC[C@H](O)CC2)c(C(N)=O)c1` returned an IC50 of 1420 nM. This compound displayed an inhibition in the data set listed under Canis lupus familiaris of 100%. The “inhibition (INH)” value in data set [2] is given as “Not Active”.

`CC1(C)CC(=O)c2c(C(F)(F)F)nn(-c3ccc(C(N)=O)c(N[C@H]4CC[C@H](O)CC4)c3)c2C1` [SNX-2112] yielded an IC50 in data set [1] of 97 nM. The inhibition in the data set listed under Canis lupus familiaris worked out at 100%.

`Cc1cccc(-c2ccc(N[C@H]3CC[C@H](O)CC3)c(C(N)=O)c2)c1` came in with a concentration for half-maximal inhibition (IC50) in data set [1] of 1160 nM. The compound also showed an inhibition in the data set listed under Canis lupus familiaris of 100%. In addition, in data set [2], the “inhibition (INH)” value is reported as “Not Active”.

`Cc1cc(C)c(-c2ccc(N[C@H]3CC[C@H](O)CC3)c(C(N)=O)c2)c(C)c1` yielded a concentration for half-maximal inhibition (IC50) in data set [1] of 1110 nM. Moreover, in the data set filed under Canis lupus familiaris, the inhibition came to 100%. Moreover, in data set [2], the “inhibition (INH)” value is “Not Active”.

Turning to `COc1cccc(-c2ccc(N[C@H]3CC[C@H](O)CC3)c(C(N)=O)c2)c1`, the IC50 in data set [1] came out at 4750 nM. In the data set filed under Canis lupus familiaris, the inhibition was 100%. Moreover, in data set [2], the “inhibition (INH)” value was “Not Active”.

Turning to `NC(=O)c1cc(-c2cccc(Cl)c2Cl)ccc1N[C@H]1CC[C@H](O)CC1`, in data set [1], the IC50 was determined as 310 nM. This compound also registered an inhibition in the data set filed under Canis lupus familiaris of 100%. For the same compound, the “inhibition (INH)” value in data set [2] is “Not Active”.

`COCCNc1ccc(-c2ccc(C(C)C)cc2)cc1C(N)=O` displayed an IC50 in data set [1] of 930 nM. The compound further displayed an inhibition in the data set filed under Canis lupus familiaris of 96%. The “inhibition (INH)” value in data set [2] was “Not Active”.

On to `NC(=O)c1cc(-c2cccc(Cl)c2)ccc1N[C@H]1CC[C@H](O)CC1`, for which the IC50 in data set [1] worked out at 2030 nM. Further, in the data set filed under Canis lupus familiaris, the inhibition came out at 100%. The “inhibition (INH)” value in data set [2] was “Not Active”.

Turning to `COc1ccc(-c2ccc(N[C@H]3CC[C@H](O)CC3)c(C(N)=O)c2)cc1`, the IC50 in data set [1] was determined as 500 nM. The same compound returned an inhibition in the data set listed under Canis lupus familiaris of 100%. Besides, in data set [2], the “inhibition (INH)” value is “Not Active”.

In the data set listed under Canis lupus familiaris, `NC(=O)c1cc(-c2cccc3ccccc23)ccc1N[C@H]1CC[C@H](O)CC1` yielded an inhibition of 0%. The “inhibition (INH)” value in data set [2] is “Not Active”.

With `NC(=O)c1cc(-c2ccccc2)ccc1N[C@H]1CC[C@H](O)CC1`, the IC50 in data set [1] was found to be 2770 nM. This compound also came in with an inhibition in the data set filed under Canis lupus familiaris of 93%. In addition, the “inhibition (INH)” value in data set [2] was “Not Active”.

The compound `NC(=O)c1cc(-c2ccccc2Cl)ccc1N[C@H]1CC[C@H](O)CC1` returned a half-maximal inhibitory concentration (IC50) in data set [1] of 2720 nM. Also, the inhibition in the data set filed under Canis lupus familiaris came to 100%. Also, the “inhibition (INH)” value in data set [2] is recorded as “Not Active”.

Compound `CCCc1ccc(-c2ccc(N[C@H]3CC[C@H](O)CC3)c(C(N)=O)c2)cc1` showed an IC50 in data set [1] of 53 nM. The inhibition in the data set listed under Canis lupus familiaris was 100%. For the same compound, the “inhibition (INH)” value in data set [2] is “Not Active”.

The compound `CC[C@H](C)[C@H](N)C(=O)N1CCC(Nc2ccc(-c3ccc(C(C)C)cc3)cc2C(N)=O)CC1` gave an IC50 in data set [1] of 470 nM. For the same compound, the inhibition in the data set filed under Canis lupus familiaris was determined as 92%. Besides, the “inhibition (INH)” value in data set [2] is “Not Active”.

`CC(C)c1ccc(-c2ccc(NC3CCCC3)c(C(N)=O)c2)cc1` had an IC50 in data set [1] of 3110 nM. The inhibition in the data set listed under Canis lupus familiaris was determined as 89%. Further, the “inhibition (INH)” value in data set [2] is on record as “Not Active”.

`CC(C)c1ccc(-c2ccc(NC3CCN(C(=O)CN)CC3)c(C(N)=O)c2)cc1` yielded a 50% inhibitory concentration (IC50) in data set [1] of 210 nM. In the data set listed under Canis lupus familiaris, this compound displayed an inhibition of 100%. In addition, the “inhibition (INH)” value in data set [2] is “Not Active”.

`NC(=O)c1cc(-c2cc(Cl)cc(Cl)c2)ccc1N[C@H]1CC[C@H](O)CC1` came in with an IC50 in data set [1] of 24700 nM. The compound further showed an inhibition in the data set filed under Canis lupus familiaris of 66%. In addition, the “inhibition (INH)” value in data set [2] was “Not Active”.

With `COc1ccccc1-c1ccc(N[C@H]2CC[C@H](O)CC2)c(C(N)=O)c1`, the IC50 in data set [1] was 11500 nM. The inhibition in the data set filed under Canis lupus familiaris came to 89%. Also, the “inhibition (INH)” value in data set [2] is “Not Active”.

In turn, `NC(=O)c1cc(-c2ccc(Cl)c(Cl)c2)ccc1N[C@H]1CC[C@H](O)CC1` showed an IC50 in data set [1] of 600 nM. The compound further registered an inhibition in the data set filed under Canis lupus familiaris of 100%. Further, the “inhibition (INH)” value in data set [2] is on record as “Not Active”.

`Cc1ccc(-c2ccc(N[C@H]3CC[C@H](O)CC3)c(C(N)=O)c2)cc1C`: the IC50 in data set [1] amounted to 710 nM. The same compound came in with an inhibition in the data set listed under Canis lupus familiaris of 100%. Besides, in data set [2], the “inhibition (INH)” value is “Not Active”.

As for `Cc1ccc(-c2ccc(N[C@H]3CC[C@H](O)CC3)c(C(N)=O)c2)cc1`, the half-maximal inhibitory concentration (IC50) in data set [1] is 340 nM. In the data set filed under Canis lupus familiaris, the inhibition is 100%. Also, the “inhibition (INH)” value in data set [2] is listed as “Not Active”.

Consider `CC(N)C(=O)N1CCC(Nc2ccc(-c3ccc(C(C)C)cc3)cc2C(N)=O)CC1` (centres undefined), for which, in data set [1], the IC50 is 370 nM. For the same compound, in the data set filed under Canis lupus familiaris, the inhibition was found to be 88%. Moreover, the “inhibition (INH)” value in data set [2] is given as “Not Active”.

As for `CC(C)c1ccc(-c2ccc(NC3CCNCC3)c(C(N)=O)c2)cc1`, the IC50 in data set [1] came to 470 nM. Besides, the inhibition in the data set listed under Canis lupus familiaris was 100%. For the same compound, the “inhibition (INH)” value in data set [2] is given as “Not Active”.

In the case of `NC(=O)c1cc(-c2ccc(-n3cccc3)cc2)ccc1N[C@H]1CC[C@H](O)CC1`, the inhibition in the data set filed under Canis lupus familiaris amounted to 0%. Besides, the “inhibition (INH)” value in data set [2] is on record as “Not Active”.

In data set [1], `CC(C)c1ccc(-c2ccc(NC3CCN(C(=O)C(N)C(C)C)CC3)c(C(N)=O)c2)cc1` (centres undefined) registered an IC50 of 450 nM. For the same compound, the inhibition in the data set filed under Canis lupus familiaris stood at 91%. Moreover, the “inhibition (INH)” value in data set [2] is on record as “Not Active”.

In data set [1], `CC(C)C[C@H](N)C(=O)N1CCC(Nc2ccc(-c3ccc(C(C)C)cc3)cc2C(N)=O)CC1` returned an IC50 of 480 nM. This compound also showed an inhibition in the data set listed under Canis lupus familiaris of 89%. Moreover, in data set [2], the “inhibition (INH)” value is “Not Active”.

In turn, `CC(C)c1ccc(-c2ccc(NC3CCN(C(=O)CCCCCN)CC3)c(C(N)=O)c2)cc1` had an IC50 in data set [1] of 150 nM. In the data set listed under Canis lupus familiaris, this compound gave an inhibition of 100%. For the same compound, the “inhibition (INH)” value in data set [2] is recorded as “Not Active”.

On to `CCc1ccc(-c2ccc(N[C@H]3CC[C@H](O)CC3)c(C(N)=O)c2)cc1`, for which the IC50 in data set [1] was 7 nM. Also, the inhibition in the data set listed under Canis lupus familiaris stood at 100%. For the same compound, the “inhibition (INH)” value in data set [2] is “Not Active”.

As for `CC(C)c1ccc(-c2ccc(NC3CCN(C(=O)CCN)CC3)c(C(N)=O)c2)cc1`, in data set [1], the half-maximal inhibitory concentration (IC50) was 220 nM. The compound also returned an inhibition in the data set listed under Canis lupus familiaris of 96%. Further, in data set [2], the “inhibition (INH)” value is “Not Active”.

`NC(=O)c1cc(-c2c(Cl)cccc2Cl)ccc1N[C@H]1CC[C@H](O)CC1`: in data set [1], the IC50 turned out to be 140 nM. In the data set filed under Canis lupus familiaris, this compound came in with an inhibition of 100%. For the same compound, the “inhibition (INH)” value in data set [2] is listed as “Not Active”.

In turn, `CC(C)c1ccc(-c2ccc(N[C@H]3CCOC3)c(C(N)=O)c2)cc1` returned an IC50 in data set [1] of 130 nM. In the data set listed under Canis lupus familiaris, this compound gave an inhibition of 95%. The “inhibition (INH)” value in data set [2] is recorded as “Not Active”.

For `Cc1ccc(-c2ccc(N[C@H]3CC[C@H](O)CC3)c(C(N)=O)c2)c(C)c1`, in data set [1], the IC50 is 1220 nM. The compound also returned an inhibition in the data set filed under Canis lupus familiaris of 91%. Also, the “inhibition (INH)” value in data set [2] was “Not Active”.

In data set [1], `Cc1ccccc1-c1ccc(N[C@H]2CC[C@H](O)CC2)c(C(N)=O)c1` displayed an IC50 of 1810 nM. This compound displayed an inhibition in the data set listed under Canis lupus familiaris of 90%. Besides, the “inhibition (INH)” value in data set [2] is “Not Active”.

In data set [1], `CC(=O)N1CCC(Nc2ccc(-c3ccc(C(C)C)cc3)cc2C(N)=O)CC1` yielded an IC50 of 55 nM. In the data set listed under Canis lupus familiaris, this compound showed an inhibition of 100%. Moreover, the “inhibition (INH)” value in data set [2] was “Not Active”.

In data set [1], `CCOc1ccc(-c2ccc(N[C@H]3CC[C@H](O)CC3)c(C(N)=O)c2)cc1` had an IC50 of 490 nM. The compound also returned an inhibition in the data set listed under Canis lupus familiaris of 100%. In addition, in data set [2], the “inhibition (INH)” value is listed as “Not Active”.

As for `CC(C)c1ccc(-c2ccc(NCC3CCCCC3)c(C(N)=O)c2)cc1`, the inhibition result in the data set filed under Canis lupus familiaris is “inactive”. Moreover, in data set [2], the “inhibition (INH)” value is on record as “Not Active”.

The record behind these values is ChEMBL document CHEMBL4152387, “Discovery of a Potent Grp94 Selective Inhibitor with Anti-Inflammatory Efficacy in a Mouse Model of Ulcerative Colitis” (J Med Chem, 2018).
